# Compound activity as filed in PubChem.
# The list is not random: actives were taken first. Their share in the collection is about 0.7%.
# procasp3 activ – activators of human procaspase-3. P42574. 330,000 compounds, 0.11% hits. AID 463141. activation, % at 8.5 µM. recombinant procaspase-3 D3A, Ac-DEVD-pNA absorbance 405 nm;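 active = activation above the mean of all tested compounds plus 3 SD, cut at about 21% in these data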;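 also: 0% = DMSO alone and 100% = DMSO wells spiked with extra 5 µM PC-3 D3A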
#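 Assay system: Autoprocessing-dead procaspase-3 D3A mutant enzyme; also added: Ac-DEVD-pNA; doses: one concentration, 8.5 µM nominal, 0.8% DMSO; times: 1 h compound preincubation, 2 h substrate hydrolysis at 25 °C; technique: 405 nm absorbance of p-nitroaniline, reads at 0 and 120 min; measure: % activation between DMSO and enzyme-spiked controls; repeats: single replicate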
# GAA850 FXN act – increases GAA850 frataxin promoter reporter activity | HEK293 lucGAA850 FXN promoter luciferase reporter, 24 h; percent of 10 µM SAHA response | 360,000 compounds, 0.56% hits | activation, % at 6 µM;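 active = activation above the average of all compounds screened plus 3 SD, cutoff fixed separately per campaign, cut at about 7.5% in these data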;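 also: 0% = DMSO wells and 100% = 10 µM SAHA wells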
# procasp7 counter – activates human procaspase-7, counter-screen for procaspase-3 activators. P55210. recombinant procaspase-7, Ac-DEVD-pNA absorbance 405 nm; D23A/D198A/D206A triple mutant, cannot self-cleave; scale: DMSO 0, 5 µM enzyme 100. activation, % at 8.5 µM. 330,000 compounds, 0.093% hits;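 active = percent activation above the screen-wide mean plus 3 SD, cut at about 25% in these data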
# Target sequence (P55210 whole entry D23A/D198A/D206A): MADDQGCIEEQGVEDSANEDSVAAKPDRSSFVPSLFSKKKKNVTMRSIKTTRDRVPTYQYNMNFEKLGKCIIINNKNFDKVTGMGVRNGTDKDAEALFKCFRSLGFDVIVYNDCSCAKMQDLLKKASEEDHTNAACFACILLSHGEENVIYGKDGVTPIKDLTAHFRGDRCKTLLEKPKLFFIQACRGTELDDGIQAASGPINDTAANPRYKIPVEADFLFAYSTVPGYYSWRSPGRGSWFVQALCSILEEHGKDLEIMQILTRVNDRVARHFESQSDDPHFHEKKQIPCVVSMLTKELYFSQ
#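 buffer or medium = Zinc-free HEPES/NaCl buffer, pH 7.4 | material = Procaspase-7 triple mutant (PC-7 D3A) | input = 2 µM procaspase-7 mutant as dispensed | signal = Epi-absorbance of released pNA at 405 nm, two timepoints | timing = 1 h preincubation, 2 h reaction | replicates = singlicate compound testing | evaluation = % activation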
# GAA30 FXN cntr – counter-screen for GAA850 frataxin promoter activators: GAA30 promoter activation; activation, % at 6 µM; HEK293 lucGAA30 FXN promoter luciferase, 24 h; DMSO = 0%, 5 µM ipriflavone = 100%; shares compounds with GAA850 FXN act; 1,900 compounds, 66% hits; AID 588350;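 active = mean activation above the mean of solvent-only control wells plus 3 SD, cut at about 22% in these data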;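 also: counterscreen of GAA850 promoter hits where activity marks nonselective or luminescence artifacts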
# GAA850 confirm – confirmation of GAA850 frataxin (FXN) promoter activators | shares compounds with GAA850 FXN act | HEK293 lucGAA850 FXN promoter luciferase reporter, 24 h; 100% = activation by SAHA | activation, % at 6 µM | 1,900 compounds, 86% hits;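 active = mean activation above a set limit taken from the primary screen, cut at about 8% in these data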;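 also: 0% = DMSO wells and 100% = 10 µM SAHA wells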
# Numbers without * were called inactive; · = not tested or not shown.
SMILES,procasp3 activ,GAA850 FXN act,procasp7 counter,GAA30 FXN cntr,GAA850 confirm
COc1ccc(OC)c2nc3c(C(=O)NCCN(C)C)cccc3nc12,·,15*,·,3,79*
COc1ccc(Nc2cc3n(c(=O)n2)CCc2cc(OC)c(OC)cc2-3)c(C)c1,3,7,1,·,·
Cc1cc(C(=O)NC(C)CCC(C)C)c2ccccc2n1 (stereo unspecified),-4,2,8,·,·
CCOC(=O)c1c(CSc2ccc(CC)cc2)oc2ccc(O)c(CN(C)C)c12,6,0,6,·,·
CN(c1ccc(C(=O)NCCSC(C)(C)C)cc1)S(C)(=O)=O,3,8.1*,15,104*,30*
COc1cc2c(cc1OC)-c1cc(Nc3ccc(C)cc3)nc(=O)n1CC2,-3,6,4,·,·
CC1CCCCN1CCCNC(=O)CN1C(=O)c2cccnc2Oc2ccc(Cl)cc21 (stereo unspecified),-4,1,2,·,·
COc1cccc(NC(=O)Nc2cc(C)ccc2F)c1,3,8.2*,11,80*,25*
COc1ccc(N(C)C(=O)c2cc3c(s2)-c2c(C)cccc2OC3)c(OC)c1,-4,1,3,·,·
COc1ccc([C@@H]2[C@@H]3C(=O)N(C(C)(C)C)C(=O)[C@@H]3[C@]3(Cc4ccc(Cl)cc4)C(=O)N(c4ccc(C)cc4)C(=O)N23)cc1,5,-2,-2,·,·
CCOC(=O)C1=C(C)NC(=O)NC1c1ccc(NC(C)=O)cc1 (stereo unspecified),1,1,8,·,·
CC1CN(Cc2nnc(-c3ccccc3)o2)CC(C)O1 (stereo unspecified),3,1,2,·,·
O=C([C@H](Cc1ccccc1)N1C(=O)c2ccccc2C1=O)N1CCOCC1,-8,1,8,·,·
O=[N+]([O-])c1ccccc1Nc1c2ccccc2nc2ccccc12,-9,9.6*,-4,32*,16*
Clc1ccc(/C=C\c2nccc3c2[nH]c2ccccc23)cc1,·,3,·,·,·
OC[C@H]1O[C@@H](n2cnc3c(NC4CCCC4)ncnc32)[C@H](O)[C@@H]1O,2,7,15,·,·
CC(C)(C)n1nnnc1C(c1cccs1)N(Cc1ccc(Cl)cc1)CC1CCCO1 (stereo unspecified),9,7.8*,8,20,17*
COc1ccc([C@@H]2[C@@H]3C(=O)N(C(C)(C)C)C(=O)[C@@H]3[C@]3(C)C(=O)N(c4ccc(C(F)(F)F)cc4)C(=O)N23)cc1,14,5,-5,·,·
COc1ccc(C(=O)Nc2nc3ccccc3[nH]2)cc1OC,6,1,-22,·,·
CC(=O)N1CCc2c(sc(NC(=O)C3CC3)c2-c2nc3ccccc3s2)C1,2,2,0,·,·
Cc1cc(C)c2c(N)c(C(=O)Nc3ncc(C)s3)sc2n1,-12,-11,-3,·,·
C[C@H](CO)N1C[C@H](C)[C@H](CN(C)S(=O)(=O)c2ccccc2)Oc2ccc(NC(=O)NC3CCCCC3)cc2CC1=O,7,8.5*,2,22,9.2*
CC1Cc2ccccc2N1C(=O)CN1C(=O)NC(C)(CCc2ccccc2)C1=O (stereo unspecified),-7,1,-5,·,·
COc1ccccc1OCC(=O)Nc1ccccc1C(=O)NCc1ccco1,-4,-1,2,·,·
COc1ccc(Cl)cc1NS(=O)(=O)c1c(C)[nH]c(C)c1C(=O)N1CCCCC1,-1,2,1,·,·
SMILES,procasp3 activ,GAA850 FXN act,procasp7 counter,GAA30 FXN cntr,GAA850 confirm
CCOC(=O)Nc1csnn1,·,2,·,·,·
Clc1ccc(C2=NN(c3ccccc3)C(c3ccco3)C2)cc1 (stereo unspecified),-18,2,-25,·,·
Cc1cc(Nc2ccc(Cl)cc2)nc(NCc2ccccc2)n1,-4,14*,3,17,10*
c1ccc(CNc2ncnc3nc[nH]c23)nc1,0,2,-1,·,·
COc1ccc(CN(C)c2ccc(S(=O)(=O)N3CCN(C)CC3)cc2[N+](=O)[O-])cc1OC,-2,-5,3,·,·
CCOC(=O)c1c(CSC(=N)N)n(-c2ccccc2)c2cc(Br)c(OC(C)=O)cc12,-1,10*,8,-7,33*
O=C(NCc1ccccc1)c1nc(S(=O)(=O)Cc2ccccc2)ncc1Cl,-7,17*,-12,9,28*
COc1cc2c(cc1NC(=O)CSc1nc3ccc(C)cc3[nH]1)oc1ccccc12,2,·,3,·,·
COc1ccc(/C(C)=N/NC(=O)CNC(=O)/C=C\c2ccco2)cc1,0,-1,-14,·,·
COc1ccc(C(=O)c2sc3nc(-c4ccccc4)ccc3c2N)cc1,-28,-2,-41,·,·
